Bioassay records deposited in PubChem by several laboratories.
MC4R barr agon: MC4R agonists recruiting beta-arrestin, primary screen, cell-based, luminescence, agonist arm of biased-ligand search. AID 540308, 2011. U2OS MC4R beta-arrestin complementation; percent of melanotan II response, DMSO zero. hit rate 0.98% among 360,000. activation, % at 8.9 µM. Melanocortin receptor 4 (Homo sapiens), P32245;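 active = activation above a per-plate cutoff, the mean activation of sample wells on that plate plus 3 SD, cut at about 8% in these data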
Target sequence (P32245 whole entry, looked up): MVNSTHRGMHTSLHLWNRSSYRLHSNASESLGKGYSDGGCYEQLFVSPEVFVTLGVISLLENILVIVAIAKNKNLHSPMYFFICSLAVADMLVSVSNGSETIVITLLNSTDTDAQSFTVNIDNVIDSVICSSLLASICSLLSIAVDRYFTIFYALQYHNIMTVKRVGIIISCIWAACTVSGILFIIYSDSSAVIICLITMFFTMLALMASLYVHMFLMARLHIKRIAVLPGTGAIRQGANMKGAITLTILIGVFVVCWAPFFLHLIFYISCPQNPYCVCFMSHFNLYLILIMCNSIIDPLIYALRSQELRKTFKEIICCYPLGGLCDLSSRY
ANO1 block: TMEM16A chloride channel inhibitors, primary screen, cell-based, HTS. Anoctamin-1 (Mus musculus), Q8BHY3. HEK293 TMEM16A/YFP iodide influx fluorescence, ionomycin. normalized B-score (activity score, 25-100; higher = stronger inhibition) at 10 µM. hit rate 1.2% among 310,000. AID 588511, 2011;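 active = ratio plate-corrected score three or more library SD toward inhibition, starting fluorescence score within five deviations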;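 also: score derived from kinetic fluorescence span divided by baseline fluorescence per well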
MC4R antagonist: MC4R antagonists of cAMP signaling, primary screen, cell-based, TR-FRET, antagonist arm of biased-ligand search; Melanocortin receptor 4 (Homo sapiens), P32245; MC4R-expressing cells, MTII-stimulated cAMP, LANCE TR-FRET; inhibition, % at 6.5 µM; hit rate 0.48% among 360,000; AID 540295, 2011;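 active = inhibition above its plate's cutoff, the mean of tested wells on that plate plus 3 SD, cut at about 29% in these data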;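 also: 0% = Melanotan II alone and 100% = Melanotan II plus saturating MCL0020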
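System – human MC4R-expressing U2OS cells · Also added – Melanotan II · Dosing – one concentration, 6.5 µM nominal · Timing – 30-min compound, 1-h challenge, 1-h detection, room temperature · Measured by – Eu-cAMP/anti-cAMP TR-FRET, emission 671 nm · Replicates – singlicate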
Beta apoptosis: inhibitors of cytokine-induced beta cell apoptosis, primary screen, luminescence; INS-1E cytokine-induced death, ATP luminescence, 48 h; percent of positive-control rescue, neutral wells zero; protection from apoptosis, % (concentration not given with the values); hit rate 0.8% among 300,000; AID 435005, 2010;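 active = Every replicate reaches about 75%, or at least half do and their mean reaches it too, limit read from the data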;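 also: 0% = cytokine-treated negative control wells and 100% = positive control rescue; higher means more ATP so stronger rescue from cytokine killing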
ANO1 activ: TMEM16A chloride channel activators or potentiators, primary screen, cell-based, HTS; HEK293 TMEM16A/YFP-H148Q/I152L, iodide quench fluorescence; hits give low values; B-score at 10 µM; hit rate 0.3% among 340,000; AID 623877, 2012;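 active = fluorescence-ratio B-score plate-corrected deviation score at least 3 library SD below zero, with starting fluorescence score within 5 deviations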;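 also: channel opened by trigger with iodide after compound preincubation; score built on the fluorescence ratio of max minus min over baseline; more negative score means more quench and so TMEM16A activation or potentiation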
CSC inhib: cancer stem cell viability inhibitors, primary screen, luminescence; cancer stem cell-like cells viability; inhibition, % at 7.5 µM; hit rate 1.1% among 300,000; AID 2717, 2010; in the data active = inhibition above about 75%; tested in HMLE shEcad cells
The depositor's hits bear a star; i = inactive; . = no result shown; + = active, no number. Only some compounds are listed: those with a hit (about 3.8% of all), similar ones and a draw of the others.

SMILES | MC4R barr agon | ANO1 block | MC4R antagonist | Beta apoptosis | ANO1 activ | CSC inhib
Cc1cc(Nc2ccccc2)nn1C(=O)c1ccccc1 | -1 | 25* | 2 | -10 | i | -7
O=C(OCc1cc(=O)n2ccsc2n1)c1ccc(OC(F)F)cc1 | -2 | . | 9 | . | i | .
CCCC(=O)N1CCCC1(C)C(=O)Nc1ccc2nc(C)ccc2c1 (stereo unspecified) | -2 | . | 6 | . | . | .
CCSC1=N/C(=C\c2ccc(C(=O)O)cc2)C(=O)S1 | 0 | i | 22 | -3 | i | -13
C/C(=N\NC(=O)c1c(C)nc2ccccn12)c1ccc(O)cc1O | -2 | i | 0 | 88* | i | 4
COC(=O)c1sc(NC(=O)C2c3ccccc3Oc3ccccc32)c(C(=O)OC)c1C | -1 | i | 6 | 116* | i | 16
CCCCCCSc1cc(-c2nc3ccc(C)cn3c2NCCCC)ccc1OC | 2 | . | 10 | 84* | i | 97*
O=C(N/N=C/c1ccc([N+](=O)[O-])s1)c1ccccc1 | -5 | i | -15 | -1 | i | .
CC(=O)NC(Cc1ccccc1)c1ccc2c(c1)OCCCO2 (stereo unspecified) | 0 | i | -3 | -3 | i | -5
Cc1cccc(N2CCN(C(=O)c3cccc(S(=O)(=O)N4CCOCC4)c3)CC2)c1C | -4 | . | 4 | . | i | .
CN(CC(=O)Nc1ccccc1N1CCOCC1)S(=O)(=O)c1ccc(F)cc1 | 1 | 25* | 2 | -6 | i | -13
Cc1ccn2c(-c3csc(NCc4ccccc4)n3)c(C)nc2c1 | 0 | 100* | -1 | 1 | i | .
O=C(CSc1nnc2ccc(-c3ccc(F)cc3)nn12)N1CCCC1 | 3 | i | 33* | 1 | i | -6
COc1cc(CN2CCc3ccccc3C2)ccc1O | -1 | i | -3 | 142* | i | 22
O=C(c1cc(F)ccc1F)C1CCCN(C(=O)c2ccc3nccnc3c2)C1 (stereo unspecified) | -1 | i | 13 | -3 | i | 7
O=C(C1CCN(S(=O)(=O)c2cccc3nsnc23)CC1)N1CC=C(c2ccccc2)CC1 | 1 | 25* | 2 | . | i | 19
CC1CCCC(=NNC(=O)C2COc3ccccc3O2)C1 (stereo unspecified) | 0 | . | -1 | 0 | i | -17
C[C@H]1CN([C@@H](C)CO)C(=O)Cc2cc(NC(=O)CCC(F)(F)F)ccc2O[C@H]1CN(C)Cc1ccc(-c2ccccc2)cc1 | 1 | . | 8 | 14 | i | 123*
N#C/C(=N\Nc1cccc(C(F)(F)F)c1)C(=O)c1csc(-c2cccnc2)n1 | -3 | 100* | 22 | -3 | i | 66
O=C(Nc1ccc(N2CCCC2)c(Cl)c1)c1ccc([N+](=O)[O-])o1 | -1 | . | 4 | . | i | .
CC(C)CNc1ncnc2c1ncn2[C@H]1CN(Cc2ccco2)C[C@@H](CO)O1 | 1 | . | 4 | . | . | .
CC1(C)CC2CC(C)(CN2C(=O)c2cc(-c3ccc(O)cc3)on2)C1 (stereo unspecified) | 8.9* | i | -8 | 5 | i | 87*
Cc1cccc(NC(=O)CNC(=O)c2ccc(S(=O)(=O)NCc3ccco3)cc2)c1C | -1 | . | 9 | . | . | .
CCC(=O)N1c2ccc(S(=O)(=O)CCC(=O)Nc3ccc(OC)cc3OC)cc2CC1C (stereo unspecified) | -4 | i | 1 | 5 | -42* | 12
O=C1CCC2(CCCC2)c2ccccc21 | 0 | . | -3 | . | . | .
SMILES | MC4R barr agon | ANO1 block | MC4R antagonist | Beta apoptosis | ANO1 activ | CSC inhib
COc1ccc(S(=O)(=O)N(C)C[C@H]2Oc3c(NC(=O)NC(C)C)cccc3C(=O)N([C@H](C)CO)C[C@@H]2C)cc1 | 1 | . | -4 | -5 | i | .
COc1ccc(C(=O)NC(=S)Nc2ccc([N+](=O)[O-])cc2C)cc1OC | 8.9* | i | -1 | 1 | i | 0
Cc1cccnc1NC(=S)NC(=O)c1cccs1 | -1 | 25* | -3 | 4 | i | -6
C/C(=N\NC(N)=S)c1cc(-c2ccccc2)c(-c2ccccc2)s1 | 0 | i | 3 | . | i | 99*
O=C1CC(Cc2ccccc2)C(=O)N1CCc1ccc2c(c1)OCO2 (stereo unspecified) | 2 | i | 0 | 2 | i | 1
C[C@@H]1CN([C@@H](C)CO)C(=O)CCCn2nncc2CO[C@H]1CN(C)C(=O)c1ccc2ccn(C)c2c1 | -1 | . | 2 | . | . | .
Cc1cc(Nc2ccccc2)nc(-c2ccccc2O)n1 | 3 | i | -6 | 6 | i | 80*
O=C(c1ccc(S(=O)(=O)N2CCCCCC2)cc1)N(c1ccccn1)C1CCCCC1 | -2 | i | 15 | . | i | 11
CCC(C)(C)N(C(=O)CCC(=O)Nc1cc(C)on1)C(C(=O)NC(C)(C)C)c1ccc(OC)cc1 (stereo unspecified) | 1 | i | 5 | -3 | i | -17
COC(=O)CS(=O)(=O)c1nnc([C@H](Cc2ccccc2)NC(=O)OC(C)(C)C)o1 | -1 | i | 2 | 35 | i | 91*
O=C(CCN1CCN(c2ccccc2)CC1)NNC(=O)c1ccccc1 | -1 | . | 5 | . | . | .
Cc1ccc(COC(=O)CN2C(=O)NC3(CCCCC3C)C2=O)cc1 (stereo unspecified) | 0 | . | 11 | . | i | .
O=C(CSc1nnc(-c2ccccc2)n1C1CCCCC1)Nc1ccc(S(=O)(=O)Nc2ccccn2)cc1 | 0 | i | 17 | -12 | -12* | -11
CSc1ccc(CN2CCC(C)(Oc3ccccc3F)C2)cc1 (stereo unspecified) | -1 | . | 1 | . | . | .
CC(=O)c1ccc(-n2c(CCC(=O)O)ccc2-c2ccccc2)cc1 | -2 | i | 20 | -6 | i | -11
CCc1oc2ccccc2c1C(=O)c1cc(Br)c(O)c(Br)c1 | 0 | 100* | 2 | -3 | i | 85*
CC(CC12CC3CC(CC(C3)C1)C2)NCc1ccccc1O (stereo unspecified) | 3 | i | 3 | 18 | i | 38
COc1ccc2nc3n(c(=O)c2c1)-c1cc(Cl)ccc1C(=O)NC3Cc1ccccc1 (stereo unspecified) | . | . | . | -6 | . | .
O=C(NN=C(c1ccccc1)c1ccccn1)c1ccccc1 | -2 | . | 4 | 103* | i | 57
CC1CC(C)(C)N(C(=O)CN2C(=O)c3ccccc3C2=O)c2ccccc21 (stereo unspecified) | -1 | i | 12 | 5 | -6.2* | -7
C/C(=N\NC(=O)c1cccc2ccccc12)c1ccccn1 | -7 | . | 12 | . | i | .
Cc1ccc(S(=O)(=O)c2ccc([N+](=O)[O-])cn2)cc1 | -3 | i | 17 | 105* | i | 100*
